Measured values taken from ChEMBL document CHEMBL3868642, “Discovery of novel curcumin derivatives targeting xanthine oxidase and urate transporter 1 as anti-hyperuricemic agents” (Bioorg Med Chem, 2017).
The source made the active and inactive calls. The calls are words filed in the database; no cut-off is given here.

Experiments:
Mus musculus [1] = assay: Antihyperuricemic activity in fasted Kun Ming mouse assessed as inhibition of potassium oxonate-induced uric acid level in serum at 10 mg/kg qd administered 1 hr post potassium oxonate-challenge for 7 days via oral gavage measured 1 hr post last dose by phosphotungstic acid method relative to vehicle-treated control; format: functional
Mus musculus [2] = assay: Uricosuric activity in potassium oxonate-induced Kun Ming mouse model of hyperuricemia assessed as increase in uric acid excretion in urine at 10 mg/kg qd administered 1 hr post potassium oxonate-challenge for 7 days via oral gavage measured up to 24 hrs post last dose by phosphotungstic acid method relative to vehicle-treated control; format: functional
[3] = molecular target: T1, Solute carrier family 22 member 12 (Homo sapiens, UniProt Q96S37); assay: Inhibition of URAT1 (unknown origin) expressed in HEK293 cells assessed as inhibition of [14C]-uric acid uptake at 100 uM preincubated for 30 mins followed by [14C]-uric acid addition by liquid scintillation counting analysis relative to control; format: cell-based
T1 sequence (Q96S37 whole entry): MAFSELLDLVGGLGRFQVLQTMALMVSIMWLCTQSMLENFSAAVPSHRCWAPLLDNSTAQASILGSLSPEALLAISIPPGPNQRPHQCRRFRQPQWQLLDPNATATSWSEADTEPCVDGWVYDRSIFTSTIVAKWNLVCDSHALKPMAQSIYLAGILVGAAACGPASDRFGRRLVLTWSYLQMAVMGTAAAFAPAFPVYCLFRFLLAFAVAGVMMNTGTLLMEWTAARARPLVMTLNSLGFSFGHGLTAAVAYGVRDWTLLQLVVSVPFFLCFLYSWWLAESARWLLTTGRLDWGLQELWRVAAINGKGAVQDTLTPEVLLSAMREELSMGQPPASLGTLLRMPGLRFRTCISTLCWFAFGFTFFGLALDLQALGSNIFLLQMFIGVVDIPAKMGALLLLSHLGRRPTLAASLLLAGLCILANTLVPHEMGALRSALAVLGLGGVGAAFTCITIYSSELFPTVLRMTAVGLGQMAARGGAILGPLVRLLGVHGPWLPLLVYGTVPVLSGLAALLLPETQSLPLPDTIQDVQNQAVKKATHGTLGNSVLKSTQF

[4] = molecular target: Xanthine dehydrogenase/oxidase (Homo sapiens, UniProt P47989); assay: Inhibition of xanthine oxidase (unknown origin) assessed as reduction in uric acid formation preincubated for 5 mins followed by addition of xanthine substrate measured every minute up to 8 mins
Xanthine dehydrogenase/oxidase, sequence (P47989 whole entry): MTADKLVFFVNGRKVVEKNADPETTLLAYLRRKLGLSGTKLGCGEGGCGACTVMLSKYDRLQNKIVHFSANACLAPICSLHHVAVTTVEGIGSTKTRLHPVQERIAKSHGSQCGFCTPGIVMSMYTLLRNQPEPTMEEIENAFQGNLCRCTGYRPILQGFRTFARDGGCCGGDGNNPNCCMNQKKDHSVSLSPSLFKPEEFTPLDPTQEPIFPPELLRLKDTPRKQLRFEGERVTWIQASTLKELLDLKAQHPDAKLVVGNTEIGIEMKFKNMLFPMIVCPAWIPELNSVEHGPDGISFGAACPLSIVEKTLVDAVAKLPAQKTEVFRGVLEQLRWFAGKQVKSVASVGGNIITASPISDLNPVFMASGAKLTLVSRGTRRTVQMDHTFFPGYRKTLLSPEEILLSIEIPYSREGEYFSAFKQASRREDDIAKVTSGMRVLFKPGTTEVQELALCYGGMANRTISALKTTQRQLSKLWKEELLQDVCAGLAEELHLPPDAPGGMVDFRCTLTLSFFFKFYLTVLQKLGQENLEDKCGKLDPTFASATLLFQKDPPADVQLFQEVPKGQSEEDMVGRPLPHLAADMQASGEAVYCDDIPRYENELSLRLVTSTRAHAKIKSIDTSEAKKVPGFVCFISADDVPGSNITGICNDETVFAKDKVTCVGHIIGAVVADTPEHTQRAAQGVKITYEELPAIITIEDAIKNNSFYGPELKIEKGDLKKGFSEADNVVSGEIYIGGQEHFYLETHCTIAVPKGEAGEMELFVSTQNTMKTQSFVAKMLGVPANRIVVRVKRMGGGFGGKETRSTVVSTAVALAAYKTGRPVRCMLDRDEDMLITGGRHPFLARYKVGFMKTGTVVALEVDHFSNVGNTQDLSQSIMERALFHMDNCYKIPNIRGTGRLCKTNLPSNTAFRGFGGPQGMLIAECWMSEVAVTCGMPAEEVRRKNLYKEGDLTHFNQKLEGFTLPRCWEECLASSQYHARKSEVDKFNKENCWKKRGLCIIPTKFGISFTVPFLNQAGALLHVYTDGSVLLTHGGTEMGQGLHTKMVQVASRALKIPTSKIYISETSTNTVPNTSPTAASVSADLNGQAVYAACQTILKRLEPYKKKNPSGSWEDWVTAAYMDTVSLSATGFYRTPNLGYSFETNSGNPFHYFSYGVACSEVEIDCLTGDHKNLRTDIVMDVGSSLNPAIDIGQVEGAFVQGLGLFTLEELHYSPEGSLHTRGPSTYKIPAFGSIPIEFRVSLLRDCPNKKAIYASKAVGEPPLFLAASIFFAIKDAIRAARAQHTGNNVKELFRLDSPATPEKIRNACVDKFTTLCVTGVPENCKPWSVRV

Mus musculus [5] = assay: Antihyperuricemic activity in potassium oxonate-induced Kun Ming mouse model of hyperuricemia assessed as reduction in uric acid level in serum at 10 mg/kg, po qd administered via oral gavage 1 hr post potassium oxonate-challenge for 7 consecutive days by phosphotungstic acid method; format: functional, organism-based
Procedure, shortened: (§1)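 Male Kun-Ming mice, 18–22 g, acclimatised one week, food withdrawn 1 h before dosing. Once-daily oral gavage of oxonate 250 mg/kg or 0.5% CMC-Na at 8:00, then test agent in 0.5% CMC-Na at 9:00, for seven days. 24 h urine collected from day six in metabolic cages. Serum taken 1 h after final dose, liver tissue removed. Uric acid measured by phosphotungstic acid method. n = 8.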

Mus musculus [6] = assay: Antihyperuricemic activity in potassium oxonate-induced Kun Ming mouse model of hyperuricemia assessed as uricosuric activity by measuring increase in urinary uric acid excretion at 10 mg/kg, po qd administered via oral gavage 1 hr post potassium oxonate-challenge for 7 consecutive days measured up to 24 hrs post last dose by phosphotungstic acid method; format: functional, organism-based; procedure, shortened: as §1
Mus musculus [7] = assay: In vivo inhibition of potassium oxonate-induced hepatic XOD activity in Kun Ming mouse model of hyperuricemia at 10 mg/ kg, po qd administered 1 hr post potassium oxonate-challenge for 7 consecutive days via oral gavage relative to control; format: functional
Mus musculus [8] = assay: Antihyperuricemic activity in potassium oxonate-induced Kun Ming mouse model of hyperuricemia assessed as oxonate-induced hepatic XOD activity at 10 mg/ kg, po qd administered 1 hr post potassium oxonate-challenge for 7 consecutive days via oral gavage relative to oxonate-treated control; format: functional
Mus musculus [9] = assay: Antihyperuricemic activity in potassium oxonate-induced Kun Ming mouse model of hyperuricemia assessed as reduction in hepatic uric acid level at 10 mg/kg, po qd administered via oral gavage 1 hr post potassium oxonate-challenge for 7 consecutive days by phosphotungstic acid method; format: functional, organism-based; procedure, shortened: as §1
[10] = Decrease in potassium oxonate-induced renal URAT1 expression in Kun Ming mouse model of hyperuricemia at 10 mg/ kg, po qd administered 1 hr post potassium oxonate-challenge for 7 consecutive days via oral gavage by Western blot method relative to oxonate-treated control; format: functional, organism-based

SMILES	inhibition in vivo at 10 mg/kg (Mus musculus [1])	Activity (Mus musculus [2])	inhibition at 100 µM [3]	IC50 [4]	Activity (Mus musculus [5])	Activity (Mus musculus [6])	inhibition (Mus musculus [7])	Activity (Mus musculus [8])	Activity (Mus musculus [9])	Activity [10]
COc1cc(/C=C2\CCC/C(=C\c3cccc(Br)c3)C2=O)cc(OC)c1	47.3%	44.71%	20.7%	0.0189 µM						
COc1cc(/C=C2\CCC/C(=C\c3ccc(N(C)C)cc3)C2=O)cc(OC)c1	20.1%	10.74%								
COc1cc(/C=C2\CCC/C(=C\c3cc(C(C)(C)C)c(O)c(C(C)(C)C)c3)C2=O)cc(OC)c1	7.74%	19.35%								
Oc1ncnc2[nH]ncc12 [ALLOPURINOL]	118 to 148%	88.6%			Active	Active	Active	43.4%	Active	
CCc1oc2ccccc2c1C(=O)c1cc(Br)c(O)c(Br)c1 [BENZBROMARONE]	99.7%	37.58%	42.5%		Active	Active		11.3%	Active	Active
